# Results of several laboratories.
# Compare with care: the assays were run in different laboratories.
# FLT3 D835Y: Receptor-type tyrosine-protein kinase FLT3 (FLT3, Homo sapiens, UniProt P36888, D835Y)
# FLT3 D835V: Receptor-type tyrosine-protein kinase FLT3 (FLT3, Homo sapiens, UniProt P36888, D835V)
# FLT3: Receptor-type tyrosine-protein kinase FLT3 (FLT3, Homo sapiens, UniProt P36888)
# FLT3 N841I: Receptor-type tyrosine-protein kinase FLT3 (FLT3, Homo sapiens, UniProt P36888, N841I)
SMILES,target,observed,action,technique,tested at,measurement,result
CN1CCN(C(=O)c2ccc(NC(=O)Nc3ccc(N(C)c4ccnc(Nc5ccc(CS(C)(=O)=O)cc5)n4)cc3)cc2)CC1,FLT3 D835Y,binding,,,1 µM,remaining binding,5.3%
CC#CC(=O)N1CCC[C@H]1c1nc(-c2ccc(C(=O)Nc3ccccn3)cc2)c2c(N)nccn12,FLT3 D835V,enzyme activity,inhibitor,,1 µM,inhibition,1%
CCCCC(=O)Nc1ccc(-c2ccc3ncn(CCC)c(=O)c3c2)cn1,FLT3 D835Y,binding,,competition with immobilised ligand,0.5 µM,remaining binding,96%
O=C1C=C(Nc2ccc(OCc3cn(Cc4ccc(Cl)c(Cl)c4)nn3)cc2)C(=O)c2ccccc21,FLT3,enzyme activity,inhibitor,radiometric,10 µM,inhibition,-21%
COc1ccc2oc(-c3ccc4nc(N)oc4c3)c/c(=N\c3ccccc3NC(=O)CCN)c2c1,FLT3,binding,,,1 µM,remaining binding,108%
Cc1ccc(NC(=O)c2ccnc(C(F)(F)F)c2)cc1-c1cc(OCCO)nc(N2CCOCC2)c1,"Receptor-type tyrosine-protein kinase FLT3 (FLT3, Homo sapiens, UniProt P36888, R834Q)",binding,,,1 µM,remaining binding,100%
Cc1n[nH]c2ccc3nc(-c4ccc(C(=O)NCCN(C)C)cc4F)c4c(c3c12)CCCC4,FLT3,enzyme activity,inhibitor,radiometric,0.5 µM,remaining activity,22%
COc1ccc2[nH]c3c4[nH]c5ccc(OC)cc5c4c4c(c3c2c1)C(=O)NC4=O,FLT3 D835V,binding,,,1 µM,remaining binding,4%
C=CC(=O)N1CCC([C@@H]2CCNc3c(C(N)=O)c(-c4ccc(Oc5ccccc5)cc4)nn32)CC1,"Receptor-type tyrosine-protein kinase FLT3 (FLT3, Homo sapiens, UniProt P36888, ITD)",enzyme activity,inhibitor,,1 µM,inhibition,5%
C1=C/COCc2cc(ccc2OCCN2CCCC2)Nc2nccc(n2)-c2cccc(c2)COC/1,"Receptor-type tyrosine-protein kinase FLT3 (FLT3, Homo sapiens, UniProt P36888, K663Q)",binding,,,0.1 µM,remaining binding,11%
C[C@]1(O)CCCN(c2nc(Nc3ccc(S(=O)(=O)N[C@H]4CC[C@H](CN5CCN(c6ccc(C7CCC(=O)NC7=O)cc6F)CC5)CC4)cc3Cl)ncc2C(F)(F)F)C1 (stereo partly drawn),FLT3 N841I,binding,,competition with immobilised ligand,1 µM,remaining binding,68%
C#Cc1cc(-c2cc(Nc3nc(N[C@@H](C)c4ccc(F)cn4)ncc3Cl)n[nH]2)ccc1C=O,FLT3,enzyme activity,inhibitor,,0.2 µM,inhibition,98.8%
Cc1cc(S(=O)(=O)N[C@H]2CC[C@H](CN3CCN(c4ccc(C5CCC(=O)NC5=O)cc4F)CC3)CC2)ccc1Nc1ncc(C(F)(F)F)c(N2CCC[C@](C)(O)C2)n1 (stereo partly drawn),FLT3 N841I,binding,,competition with immobilised ligand,1 µM,remaining binding,47%
C[C@H]1CC[C@H](n2c3cnccc3c3cnc(Nc4ccc5c(n4)CCN(C(=O)CO)C5)nc32)CC1,FLT3 D835Y,cell-free assay,,,1 µM,remaining signal,1%
CN(C)C(=O)c1cc2cnc(Nc3ccc(-c4ccc5c(=O)cc(N6CCOCC6)oc5c4)cc3)nc2n1C1CCCC1,FLT3,binding,,competition with immobilised ligand,1 µM,remaining binding,3.9%
